Screening data (PubChem BioAssay)
OXTR potentiator: human OXTR potentiation. CHO-OTR cells, Fluo-8 calcium fluorescence, potentiator mode; 0% = oxytocin EC15, 100% = EC100. activation, % at 3 µM. 320,000 compounds, 0.061% hits. AID 2445;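 active = activation above that plate's cutoff, the mean activation of tested compounds plus 3 SD, cut at about 6.6% in these data, passing the limit was not always enough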;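 note: 100% uses oxytocin at 75 nM as the full agonist control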
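Assay system: CHO-OTR cells, human receptor / Also added: oxytocin at about EC15, sub-maximal agonist stimulus / Dosing: single dose, 3.0 µM nominal final compound concentration / Incubation: 6 min pre-incubation, 100 s read / Technique: Fluo-8 calcium dye fluorescence / Read-out: % activation vs EC15 and EC100 oxytocin / Benchmarks: EC15 oxytocin low, 75 nM oxytocin high / Replicates: singlicate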
TRPML3 ag: human mucolipin-3 channel agonism | Q8TDD5 | HEK293 TRPML3-YFP, Fluo-8 calcium fluorescence; 100% = the carbachol control signal | activation, % at 3 µM | 220,000 compounds, 0.29% hits | AID 1448;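 active = activation above its plate's cutoff, the mean activation of the plate's test wells plus 3 SD, cut at about 12% in these data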;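 note: 0% = DMSO only wells and 100% = carbachol wells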
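Test system: HEK293 cells stably carrying human TRPML3-YFP; Doses: single dose, 3 µM final nominal compound, 0.3% DMSO final; Schedule: dye loading 1 h 37 °C then 30 min ambient, 125 s read; Technique: Fluo-8 calcium fluorescence; Benchmarks: high control carbachol 87 µM, low control DMSO.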
V1aR counter: activates human V1a receptor in oxytocin agonist counter-screen. P37288. CHO-V1R cells, Fluo-8 calcium fluorescence, agonist mode; 0% DMSO, 100% 3 nM vasopressin. activation, % at 3 µM. AID 2797. 320,000 compounds, 0.25% hits;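 active = activation above the mean activation of all tested compounds plus 3 SD, per screening run, cut at about 20% in these data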;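 note: signal is peak over basal fluorescence ratio across a 100 second FLIPR read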
Target sequence (P37288 whole entry, looked up): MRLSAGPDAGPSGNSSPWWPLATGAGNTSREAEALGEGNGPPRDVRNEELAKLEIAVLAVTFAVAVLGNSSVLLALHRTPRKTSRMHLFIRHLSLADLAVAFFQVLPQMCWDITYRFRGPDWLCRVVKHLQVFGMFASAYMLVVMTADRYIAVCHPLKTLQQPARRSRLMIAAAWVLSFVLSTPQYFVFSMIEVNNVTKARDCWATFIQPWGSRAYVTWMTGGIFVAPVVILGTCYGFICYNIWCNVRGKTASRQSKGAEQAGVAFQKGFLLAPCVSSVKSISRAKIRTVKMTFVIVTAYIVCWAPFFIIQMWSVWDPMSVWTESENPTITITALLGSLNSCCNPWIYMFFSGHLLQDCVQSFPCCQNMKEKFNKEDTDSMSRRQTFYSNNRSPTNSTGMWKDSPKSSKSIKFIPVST
zfTRPN1 agonist: agonists of zebrafish TRPN1 channel | 220,000 compounds, 0.18% hits | HEK293 zebrafish TRPN1-YFP, Fluo-8 calcium fluorescence; 100% = response to 87 µM carbachol | AID 1424 | activation, % at 3 µM;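 active = activation above its plate's cutoff, the mean activation of test wells on that plate plus 3 SD, cut at about 19% in these data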;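 note: 0% = DMSO alone and 100% = 87 µM carbachol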
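Material: zebrafish TRPN1-YFP in HEK293 cells. Doses: one dose of 3 µM, 0.3% DMSO. Incubation: dye 1 h 37 °C plus 30 min RT. Measured by: intracellular calcium fluorescence with Fluo-8.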
OXTR agonist: human OXTR agonism | P30559 | activation, % at 3 µM | 320,000 compounds, 0.32% hits | CHO-OTR cells, Fluo-8 calcium fluorescence; normalized: DMSO 0%, oxytocin 100% | AID 2435;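 active = activation above the mean of all tested compounds plus 3 SD, cutoff set per screening run, cut at about 20% in these data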;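 note: peak over basal fluorescence ratio from a 100 s FLIPR kinetic read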
An asterisk follows results filed as active; / = no result shown. Compounds with a hit are over-represented: about 0.58% of the library has one in this group of screens.

SMILES | OXTR potentiator | TRPML3 ag | V1aR counter | zfTRPN1 agonist | OXTR agonist
Cc1noc(C)c1NC(=O)N(C)C[C@@H]1Oc2ccc(NC(=O)C3CCCCC3)cc2C(=O)N([C@@H](C)CO)C[C@H]1C | 0 | / | 0 | / | 1
COc1ccc2c3c(cccc13)C(=O)N(O)C2=O | 7 | 0 | -2 | -1 | -2
CC(=O)OCC1O[C@@H](O[C@@H]2C[C@H]3C(C)(C)[C@H](OC(C)=O)CC[C@]3(C)[C@H]3CC[C@]45C[C@]4(CC[C@H]5[C@@H](C)C[C@@H](O)[C@H](O)C(C)(C)O)[C@@]32C)[C@H](O)[C@@H](O)[C@@H]1O (stereo partly specified) | -18 | 0 | 87* | 1 | 69*
O=C(NC(=S)NCCc1ccccn1)c1ccccc1 | 0 | 0 | 0 | 2 | 0
COC(=O)C1=C(C)N(Cc2ccccc2)C(=NCC(C)C)N[C@H]1c1cccc(C(F)(F)F)c1 | -10 | / | 3 | / | 14
COc1ccc2c(c1)CC(N1CCN(C)CC1)c1cc(OC)ccc1S2 (stereo unspecified) | -21 | / | 25* | / | 34*
O=C(Nc1ccccc1)c1ccc(S(=O)(=O)N2CCCCC2)cc1 | -7 | 1 | 5 | 2 | 3
CC(=O)Nc1ccc(S(=O)(=O)Oc2cccc(N3C(=O)C4CC=CCC4C3=O)c2)cc1 (stereo unspecified) | -7 | 3 | 13 | 5 | 11
CC(=O)c1sc(NC(=O)Cc2c(F)cccc2Cl)nc1C | -2 | / | -1 | / | -1
COc1ccc(CN(C)C(=O)CCN=C2NS(=O)(=O)c3ccccc32)c(OC)c1 | -4 | / | 1 | / | 0
COc1ccc(N=Cc2sc(O)c3ccccc23)cc1 | -25 | 28* | 77* | 33* | 58*
COc1ccc(/C=N/NC(=O)c2nnn(-c3nonc3N)c2-c2cccs2)cc1OC | -9 | / | 11 | / | 6
CCc1ccc(Cn2nnc(C(=O)Nc3ccc(OC)cc3OC)c2N)cc1 | -6 | 2 | 24* | 7 | 29*
O=C(N/N=C/c1cc(Cl)cc(Cl)c1O)c1ccncc1 | -10 | 9 | 28* | 24* | 29*
CC(C)(C)c1ccc(NC(=O)C2=CC=CN3CCS(=O)(=O)N=C23)cc1 | -9 | / | 2 | / | 4
CCN1/C(=C/c2ccc3cccc(C)c3[n+]2CC)Sc2ccccc21 | -11 | 18* | 11 | 32* | 18
CCOc1ccccc1N(CC(=O)N1CCOCC1)S(=O)(=O)c1ccccc1 | 0 | 182* | 1 | 6 | 0
CCc1ccc(NC(=O)C(C)OC(=O)/C=C/c2ccc(O)c(OC)c2)cc1 (stereo unspecified) | -11 | / | 34* | / | 45*
CCCCc1ccc(N/C(N)=N/c2nc(C)cc(C)n2)cc1 | -20 | 80* | 62* | 109* | 58*
COc1ccc(S(=O)(=O)Nc2ccc(S(=O)(=O)N3CCCCC3)cc2)cc1 | -26 | 0 | 24* | 0 | 21*
COc1cccc(NC(=O)c2nnn(Cc3ccc(Br)cc3F)c2N)c1 | -12 | 6 | 29* | 13 | 27*
NC(=O)c1ccc[n+]([C@H]2O[C@@H](COP(=O)([O-])OP(=O)(O)OC[C@H]3O[C@@H](n4cnc5c(N)ncnc54)[C@H](O)[C@@H]3O)[C@H](O)[C@@H]2O)c1 | -22 | / | 69* | / | 51*
Cc1ccc(NC(=O)CNc2ccccc2N2CCCC2=O)cc1S(=O)(=O)N1CCCCC1 | -8 | / | 2 | / | 3
Cc1ccc(S(=O)(=O)Nc2n[nH]nc2C(=O)NC2CCCCC2)cc1 | -4 | 1 | 0 | 1 | 1
COc1ccc(Cl)cc1N(CC(=O)N1CCCC1)S(=O)(=O)c1ccc(C)cc1 | -6 | / | 0 | / | 1
SMILES | OXTR potentiator | TRPML3 ag | V1aR counter | zfTRPN1 agonist | OXTR agonist
CCOc1ccc(-c2c(C(=O)N/N=C(\C)c3ccco3)nnn2-c2nonc2N)cc1 | -19 | / | 23* | / | 26*
O=C(Nc1ccccc1)Nc1ccc(Cl)c(S(=O)(=O)N2CCOCC2)c1 | -13 | 13* | 14 | 23* | 17
Cc1cc(C)nc(/N=C(\N)Nc2cccc(OCc3ccccc3)c2)n1 | -10 | 61* | 50* | 72* | 46*
CC[N+](CC)(CC)CCCCOc1ccc2c(c1)C(=O)c1cc(OCCCC[N+](CC)(CC)CC)ccc1-2 | 3 | 0 | 0 | -1 | 0
O=C(CCCN=C1NS(=O)(=O)c2ccccc21)OCC(=O)c1ccc(F)cc1 | -9 | / | 23* | / | 20*
CC(NC(=O)Nc1ccc([N+](=O)[O-])cc1)C(c1cccs1)N1CCCC1 (stereo unspecified) | -16 | 1 | 55* | 0 | 33*
Cc1ccccc1-n1c(O)c(/C=C/C=Nc2ccccc2)c(=O)[nH]c1=O | -15 | 9 | 30* | 13 | 47*
CN1CCN(c2ccc(S(=O)(=O)N3CCCCC3)cc2NC(=O)Cc2ccc(Cl)cc2)CC1 | -14 | 1 | 26* | 4 | 21*
O=C(Nc1nc(-c2ccc(S(=O)(=O)N3CCOCC3)cc2)cs1)c1ccccc1 | -16 | 1 | 5 | 7 | 10
O=C(NCc1cccc(C(F)(F)F)c1)c1cccc2c1C(=O)c1ccc(N3CCC(Cc4ccccc4)CC3)cc1S2(=O)=O | -11 | / | 24* | / | 23*
CC(C)(C)C1CCC(C(=O)OCC(=O)c2ccc[nH]2)CC1 (stereo unspecified) | -5 | 0 | 1 | -1 | -2
Cc1ccc(O)c(NC(=S)NC(=O)Cc2ccc(Cl)cc2)c1 | -24 | / | 79* | / | 73*
COc1ccc(N2CCN(C(=O)c3ccccc3NC(=O)c3ccccc3)CC2)cc1 | -6 | / | 0 | / | -1
CCCOc1ccc(C(=O)NNC(=S)NC(=O)c2cc(-c3ccc(Cl)cc3)nc3ccccc23)cc1 | -11 | 0 | 1 | -1 | 2
Cc1ccc(C)c(OCCn2cc(/C=C(/C#N)C(=O)NCC3CCCO3)c3ccccc32)c1 (stereo unspecified) | 6 | 0 | 0 | 0 | 2
O=C(CCC1CCCN(C(=O)c2ccoc2)C1)NCc1ccccc1F (stereo unspecified) | 0 | 0 | 0 | -1 | -1
COc1ccc(/C=C2\SC(=O)NC2=S)cc1OC | -13 | 43* | 36* | 74* | 29*
CCOC(=O)C1=NN(C(=O)c2ccc(OC)cc2)C(O)(c2ccc(Cl)cc2)C1 (stereo unspecified) | -10 | -1 | 6 | 0 | 10
N#C/C(=N\Nc1ccccc1)C(N)=S | -12 | 2 | 8 | 5 | 5
COc1cc(/C=C2\SC(=S)N(Nc3ccccc3)C2=O)ccc1O | -22 | 14* | 24* | 25* | 58*
COCC(=O)N(C)C[C@H]1N[C@@](C)(C(=O)OC)[C@H]2C(=O)N(C)C(=O)[C@@H]12 | 2 | / | 1 | / | 1
Cc1cccc(/N=C/c2sc3ccccc3c2O)n1 | -18 | 1 | 3 | 2 | 1
Cc1ccccc1C(=O)O/N=C(\N)Cc1cccs1 | -4 | / | 0 | / | -1
CC1(C)CSC(=NCc2ccccc2)N1C(=O)c1cccc([N+](=O)[O-])c1 | -12 | 15* | 7 | 40* | 10
CC1=C/C(=C\C=C(C#N)C#N)N(C)c2ccccc21 | -9 | 17* | 32* | 27* | 23*
O=C(NC(Nc1nc2ccc([N+](=O)[O-])cc2s1)(C(F)(F)F)C(F)(F)F)c1cccnc1 | -12 | 10 | 14 | 18 | 17
O=S(=O)(c1cnc(Cl)c(Cl)c1)N1CCc2ccccc21 | -5 | 16* | -1 | -2 | -3
